Assay results: ChEMBL document CHEMBL4177575 (Bioorg Med Chem, 2017)

What was measured:
A549 = experiment: Cytotoxicity against human A549 cells assessed as reduction in cell viability incubated for 72 hrs by MTT assay; format: functional, cell-based; conditions: A549, 72 h
Procedure, shortened: (§1)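 Cells grown in MEM with 10% FBS; about 4×10^3 cells per well, pre-incubated 24 h at 37 °C in 5% CO2, then exposed to compound for 72 h. Seven concentrations, threefold serial dilution from 100 ug/mL initial. MTT at 5 µg/mL terminal concentration for 4 h; formazan dissolved in DMSO, absorbance read at 492 nm against 630 nm reference. IC50 is the average of two determinations.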

HepG2 = experiment: Cytotoxicity against human HepG2 cells assessed as reduction in cell viability incubated for 72 hrs by MTT assay; format: functional, cell-based; conditions: HepG2, 72 h; procedure, shortened: as §1
PC-3 = experiment: Cytotoxicity against human PC3 cells assessed as reduction in cell viability incubated for 72 hrs by MTT assay; format: functional, cell-based; conditions: PC-3, 72 h; procedure, shortened: as §1
MCF7 = experiment: Cytotoxicity against human MCF7 cells assessed as reduction in cell viability incubated for 72 hrs by MTT assay; format: functional, cell-based; conditions: MCF7, 72 h; procedure, shortened: as §1
[1] = biological target: Vascular endothelial growth factor receptor 2 (Homo sapiens, UniProt P35968); experiment: Inhibition of VEGFR2 (unknown origin) incubated for 10 mins using FAM-labeled peptide and ATP by mobility shift assay
Chain of Vascular endothelial growth factor receptor 2 (P35968 whole entry): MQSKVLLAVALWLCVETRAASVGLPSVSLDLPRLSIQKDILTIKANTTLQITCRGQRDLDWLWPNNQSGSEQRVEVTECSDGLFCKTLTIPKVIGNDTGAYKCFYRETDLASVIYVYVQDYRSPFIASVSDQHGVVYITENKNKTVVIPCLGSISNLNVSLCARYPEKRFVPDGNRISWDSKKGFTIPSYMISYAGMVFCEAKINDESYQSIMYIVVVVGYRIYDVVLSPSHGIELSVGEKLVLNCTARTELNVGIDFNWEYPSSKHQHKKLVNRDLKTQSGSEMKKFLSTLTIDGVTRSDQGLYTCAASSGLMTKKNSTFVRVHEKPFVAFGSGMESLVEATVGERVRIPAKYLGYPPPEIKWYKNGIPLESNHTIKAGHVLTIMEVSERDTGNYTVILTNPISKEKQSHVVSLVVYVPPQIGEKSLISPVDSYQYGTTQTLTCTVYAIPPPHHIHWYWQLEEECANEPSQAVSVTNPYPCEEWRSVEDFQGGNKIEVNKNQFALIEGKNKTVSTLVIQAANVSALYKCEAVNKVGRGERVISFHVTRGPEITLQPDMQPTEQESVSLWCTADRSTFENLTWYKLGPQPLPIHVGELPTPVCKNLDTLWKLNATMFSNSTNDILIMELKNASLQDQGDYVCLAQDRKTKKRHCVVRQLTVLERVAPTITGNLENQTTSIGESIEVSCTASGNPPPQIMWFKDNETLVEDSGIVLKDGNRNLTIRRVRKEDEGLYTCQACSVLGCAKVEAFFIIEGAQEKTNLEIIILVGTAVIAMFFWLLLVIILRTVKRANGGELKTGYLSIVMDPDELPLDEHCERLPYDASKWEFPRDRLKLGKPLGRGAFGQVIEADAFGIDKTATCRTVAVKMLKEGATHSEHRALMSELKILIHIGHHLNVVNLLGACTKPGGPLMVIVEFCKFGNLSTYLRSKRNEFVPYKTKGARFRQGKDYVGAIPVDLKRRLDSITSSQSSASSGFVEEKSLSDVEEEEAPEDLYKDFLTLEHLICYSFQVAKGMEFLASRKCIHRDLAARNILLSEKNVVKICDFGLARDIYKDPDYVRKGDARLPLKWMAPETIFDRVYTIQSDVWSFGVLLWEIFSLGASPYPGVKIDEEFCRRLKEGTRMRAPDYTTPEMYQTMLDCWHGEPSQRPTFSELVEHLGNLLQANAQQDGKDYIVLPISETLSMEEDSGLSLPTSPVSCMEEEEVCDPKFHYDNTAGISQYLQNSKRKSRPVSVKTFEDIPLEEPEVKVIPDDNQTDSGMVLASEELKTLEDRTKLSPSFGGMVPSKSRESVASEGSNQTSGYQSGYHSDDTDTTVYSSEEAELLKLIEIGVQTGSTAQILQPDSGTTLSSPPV

[2] = biological target: Serine/threonine-protein kinase B-raf (Homo sapiens, UniProt P15056); experiment: Inhibition of BRAF (unknown origin) incubated for 10 mins using FAM-labeled peptide and ATP by mobility shift assay
Chain of Serine/threonine-protein kinase B-raf (P15056 whole entry): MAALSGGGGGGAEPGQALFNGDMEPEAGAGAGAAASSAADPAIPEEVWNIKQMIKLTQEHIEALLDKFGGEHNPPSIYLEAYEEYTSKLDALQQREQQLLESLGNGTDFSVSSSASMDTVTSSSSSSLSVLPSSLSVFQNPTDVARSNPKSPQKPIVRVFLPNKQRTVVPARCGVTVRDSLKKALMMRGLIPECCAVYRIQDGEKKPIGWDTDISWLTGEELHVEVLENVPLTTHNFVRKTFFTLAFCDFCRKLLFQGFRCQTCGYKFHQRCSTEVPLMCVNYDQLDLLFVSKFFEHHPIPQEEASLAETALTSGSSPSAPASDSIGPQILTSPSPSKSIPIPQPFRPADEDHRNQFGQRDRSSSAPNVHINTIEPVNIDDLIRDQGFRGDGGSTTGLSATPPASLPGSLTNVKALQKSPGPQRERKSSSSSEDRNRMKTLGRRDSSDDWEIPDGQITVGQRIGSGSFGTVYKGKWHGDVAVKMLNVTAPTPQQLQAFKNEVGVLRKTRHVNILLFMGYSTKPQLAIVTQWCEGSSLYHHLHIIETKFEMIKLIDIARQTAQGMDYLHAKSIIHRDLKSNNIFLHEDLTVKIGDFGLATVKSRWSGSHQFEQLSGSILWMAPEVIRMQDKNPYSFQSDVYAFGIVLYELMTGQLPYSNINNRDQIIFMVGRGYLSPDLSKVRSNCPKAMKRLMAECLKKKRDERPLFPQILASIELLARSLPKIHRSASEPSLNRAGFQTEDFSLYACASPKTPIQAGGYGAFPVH

Compound | IC50 (A549) | IC50 (HepG2) | IC50 (PC-3) | IC50 (MCF7) | IC50 [1] | IC50 [2]
CNC(=O)c1cc(Oc2ccc(C3=NN(C(N)=S)C(c4ccc(C#N)cc4)C3)cc2)ccn1 (configuration not stated) | > 50 µM | > 50 µM | > 50 µM | – | – | –
CNC(=O)c1cc(Oc2ccc(NC(=O)Nc3ccc(Cl)c(C(F)(F)F)c3)cc2)ccn1 [SORAFENIB] | 2.92 µM | – | 3.18 to 3.24 µM | – | – | –
CNC(=O)c1cc(Oc2ccc(C3=NN(C(N)=S)C(c4ccc(F)cc4)C3)cc2)ccn1 (configuration not stated) | 19.4 µM | > 50 µM | > 50 µM | – | – | –
CNC(=O)c1cc(Oc2ccc(C3=NNC(c4ccc([N+](=O)[O-])cc4)C3)cc2)ccn1 (configuration not stated) | 19.5 µM | > 50 µM | > 50 µM | – | – | –
CNC(=O)c1cc(Oc2ccc(C3=NNC(c4ccc(F)cc4Cl)C3)cc2)ccn1 (configuration not stated) | 13.7 µM | 11.5 µM | 24.2 µM | – | – | –
CNC(=O)c1cc(Oc2ccc(C3=NNC(c4ccc(OC)c(OC)c4OC)C3)cc2)ccn1 (configuration not stated) | 19 µM | 15.7 µM | – | 9.94 µM | – | –
CNC(=O)c1cc(Oc2ccc(C3=NNC(c4ccc(Cl)c(Cl)c4)C3)cc2)ccn1 (configuration not stated) | 10.7 µM | 14.4 µM | 36.2 µM | – | – | –
CNC(=O)c1cc(Oc2ccc(C3=NN(C(N)=S)C(c4cccc(Cl)c4Cl)C3)cc2)ccn1 (configuration not stated) | > 50 µM | 1.89 µM | 15.9 µM | – | – | –
CNC(=O)c1cc(Oc2ccc(C3=NNC(c4ccc(C#N)cc4)C3)cc2)ccn1 (configuration not stated) | 17.4 µM | 15 µM | 9.91 µM | – | – | –
CNC(=O)c1cc(Oc2ccc(C3CC(c4ccc([N+](=O)[O-])cc4)=NN3)cc2)ccn1 (configuration not stated) | – | 28.9 µM | – | 8.03 µM | > 50 µM | > 50 µM
CNC(=O)c1cc(Oc2ccc(C3=NN(C(N)=S)C(c4cccc([N+](=O)[O-])c4)C3)cc2)ccn1 (configuration not stated) | > 50 µM | > 50 µM | > 50 µM | – | – | –
CNC(=O)c1cc(Oc2ccc(C3=NNC(c4ccc(OC)cc4)C3)cc2)ccn1 (configuration not stated) | 13.1 µM | 9.64 µM | 7.74 µM | 11 µM | > 50 µM | > 50 µM
CNC(=O)c1cc(Oc2ccc(C3=NNC(c4ccc(Cl)cc4Cl)C3)cc2)ccn1 (configuration not stated) | 6.93 µM | – | 7.3 µM | – | – | –
CNC(=O)c1cc(Oc2ccc(C3=NNC(c4ccc(F)cc4)C3)cc2)ccn1 (configuration not stated) | 15.1 µM | 5.28 µM | 6.77 µM | 9.48 µM | – | –
CNC(=O)c1cc(Oc2ccc(C3CC(c4ccc([N+](=O)[O-])cc4)=NN3C(N)=S)cc2)ccn1 (configuration not stated) | > 50 µM | > 50 µM | > 50 µM | – | – | –
CNC(=O)c1cc(Oc2ccc(C3=NNC(c4cccc(Cl)c4Cl)C3)cc2)ccn1 (configuration not stated) | 12.1 µM | 4.99 µM | – | – | – | –
CNC(=O)c1cc(Oc2ccc(C3=NNC(c4cccc([N+](=O)[O-])c4)C3)cc2)ccn1 (configuration not stated) | – | 26.5 µM | – | 35.4 µM | – | –
CNC(=O)c1cc(Oc2ccc(C3=NNC(c4ccc(Br)cc4)C3)cc2)ccn1 (configuration not stated) | 21 µM | 57.6 µM | > 50 µM | – | – | –
CNC(=O)c1cc(Oc2ccc(C3CC(c4ccc(Br)cc4)=NN3)cc2)ccn1 (configuration not stated) | – | 16.9 µM | – | 15.3 µM | – | –
CNC(=O)c1cc(Oc2ccc(C3CC(c4ccc(Cl)cc4)=NN3)cc2)ccn1 (configuration not stated) | 20.5 µM | 10.9 µM | – | 15.3 µM | – | –
CNC(=O)c1cc(Oc2ccc(C3=NN(C(N)=S)C(c4ccc(Cl)cc4)C3)cc2)ccn1 (configuration not stated) | > 50 µM | > 50 µM | > 50 µM | – | – | –
CNC(=O)c1cc(Oc2ccc(C3=NNC(c4cc(OC)c(OC)c(OC)c4)C3)cc2)ccn1 (configuration not stated) | 37.1 µM | 24.3 µM | 28.3 µM | – | – | –
CNC(=O)c1cc(Oc2ccc(C3=NNC(c4ccccc4)C3)cc2)ccn1 (configuration not stated) | 8.6 µM | 1.5 µM | 4.52 µM | 1.24 µM | 2.3 µM | 3.9 µM
